Test results: ChEMBL document CHEMBL4732095, “Novel naphthylamide derivatives as dual-target antifungal inhibitors: Design, synthesis and biological evaluation” (Eur J Med Chem, 2021)
Activity calls are given as the source filed them. No cut-off for these calls is given here.

Tests used:
Candida tropicalis = assay: Antifungal activity against Candida tropicalis ATCC 1369 assessed as inhibition of microbial growth by NCCLS protocol based method; assay type: functional
Procedure, shortened: (§1)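 Broth MIC50 determined following NCCLS guidelines in Sabouraud medium, with fungal suspension in 24-well format. Compound tested at 0.0625, 0.125, 0.5, 1, 2, 4, 8 and 16 μg/mL. Plates cultured statically at 35 °C. MIC50 is the lowest concentration giving 50% growth inhibition. Naftifine and fluconazole served as positive controls.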

Candida albicans [1] = assay: Antifungal activity against Candida albicans ATCC 10231 assessed as inhibition of microbial growth by NCCLS protocol based method; assay type: functional; procedure, shortened: as §1
Aspergillus fumigatus = assay: Antifungal activity against Aspergillus fumigatus KM8001 assessed as inhibition of microbial growth by NCCLS protocol based method; assay type: functional; procedure, shortened: as §1
Nakaseomyces glabratus = assay: Antifungal activity against Candida glabrata ATCC 0001 assessed as inhibition of microbial growth by NCCLS protocol based method; assay type: functional; procedure, shortened: as §1
Pichia kudriavzevii = assay: Antifungal activity against Candida krusei ATCC 6258 assessed as inhibition of microbial growth by NCCLS protocol based method; assay type: functional; procedure, shortened: as §1
Candida albicans [2] = assay: Antifungal activity against Candida albicans ATCC SC5314 assessed as induction of cell fracture at 10 nM/mL by polarizing microscopy; assay type: functional, organism-based; details: dose 10.0 nmol/ml
Procedure, shortened: (§2)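 C. albicans ATCC SC5314 observed by polarizing microscopy over treatment time. Untreated, fluconazole- and naftifine-treated control groups were included. Cell density, dividing cells and cell fracture were assessed, with cell counts taken per field.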

Candida albicans [3] = assay: Antifungal activity against fluconazole-resistant Candida albicans 632 assessed as inhibition of microbial growth by NCCLS protocol based method; assay type: functional
Candida albicans [4] = assay: Antifungal activity against Candida albicans ATCC SC5314 assessed as reduction in cell division at 10 nM/mL by polarizing microscopy; assay type: functional, organism-based; details: dose 10.0 nmol/ml; procedure, shortened: as §2
[5] = Inhibition of Candida albicans ATCC SC5314 SE incubated for 30 mins by spectrophotometric method
Procedure, shortened: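 Enzymes (SE, CYP51) extracted from C. albicans SC5314 using kits. 50 µg enzyme incubated with varying compound concentrations for 30 min at 37 °C in Tris pH 7.4, KCl, MgCl2, 2 mM NADPH, with squalene or eburicol as substrate. Reaction stopped with acetonitrile and centrifuged. Eburicol consumption (CYP51) read by HPLC. Squalene, after sulfuric acid/formaldehyde derivatization, read at 400 nm (SE). IC50 reported.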

Candida albicans [6] = assay: Antifungal activity against Candida albicans ATCC SC5314 assessed as decrease in fungal cell density at 10 nM/mL by polarizing microscopy; assay type: functional, organism-based; details: dose 10.0 nmol/ml; procedure, shortened: as §2
Candida albicans [7] = assay: Antifungal activity against fluconazole-resistant Candida albicans 17# assessed as inhibition of microbial growth by NCCLS protocol based method; assay type: functional
Candida albicans [8] = assay: Antifungal activity against fluconazole-resistant Candida albicans CaR assessed as inhibition of microbial growth by NCCLS protocol based method; assay type: functional
Candida albicans [9] = assay: Antifungal activity against fluconazole-resistant Candida albicans 901 assessed as inhibition of microbial growth by NCCLS protocol based method; assay type: functional
Candida albicans [10] = assay: Antifungal activity against fluconazole-resistant Candida albicans 904 assessed as inhibition of microbial growth by NCCLS protocol based method; assay type: functional

MIC50 (Candida tropicalis) | MIC50 (Candida albicans [1]) | MIC50 (Aspergillus fumigatus) | MIC50 (Nakaseomyces glabratus) | MIC50 (Pichia kudriavzevii) | SMILES | Activity (Candida albicans [2]) | MIC50 (Candida albicans [3]) | Activity (Candida albicans [4]) | IC50 [5] | Activity (Candida albicans [6]) | MIC50 (Candida albicans [7]) | MIC50 (Candida albicans [8]) | MIC50 (Candida albicans [9]) | MIC50 (Candida albicans [10])
0.125 µg/mL | 0.25 µg/mL | 8 µg/mL | 0.25 µg/mL | 0.5 µg/mL | O=C(CNC(=O)c1cccc2ccccc12)NC(Cn1ccnc1)C(=O)c1ccccc1 (centres undefined) | – | – | – | – | – | – | – | – | –
0.5 µg/mL | 0.5 µg/mL | > 16 µg/mL | 2 µg/mL | 0.5 µg/mL | O=C(NC(Cn1ccnc1)C(=O)NC1CCCC1)c1cccc2ccccc12 (centres undefined) | – | – | – | – | – | – | – | – | –
0.25 µg/mL | 0.5 µg/mL | 8 µg/mL | 0.5 µg/mL | 1 µg/mL | O=C(NC(Cn1ccnc1)C(=O)NCc1ccccc1)c1cccc2ccccc12 (centres undefined) | – | – | – | – | – | – | – | – | –
0.5 µg/mL | 0.5 µg/mL | > 16 µg/mL | 0.25 µg/mL | 0.5 µg/mL | O=C(NC(Cn1ccnc1)C(=O)NC1CCCCC1)c1ccc2ccccc2c1 (centres undefined) | – | – | – | – | – | – | – | – | –

SMILES | MIC50 (Candida tropicalis) | MIC50 (Candida albicans [1]) | MIC50 (Aspergillus fumigatus) | MIC50 (Nakaseomyces glabratus) | MIC50 (Pichia kudriavzevii) | Activity (Candida albicans [2]) | MIC50 (Candida albicans [3]) | Activity (Candida albicans [4]) | IC50 [5] | Activity (Candida albicans [6]) | MIC50 (Candida albicans [7]) | MIC50 (Candida albicans [8]) | MIC50 (Candida albicans [9]) | MIC50 (Candida albicans [10])
CN(C/C=C/c1ccccc1)Cc1cccc2ccccc12 [NAFTIFINE] | 0.5 µg/mL | 0.5 µg/mL | 8 µg/mL | 0.25 µg/mL | 2 µg/mL | Active | > 16 µg/mL | Active | 284 nM | Active | > 16 µg/mL | > 16 µg/mL | > 16 µg/mL | > 16 µg/mL
CN(CC(=O)Nc1cccnc1)C(=O)c1ccc2ccccc2c1 | 0.125 µg/mL | 0.125 µg/mL | 4 µg/mL | 0.25 µg/mL | 0.25 µg/mL | – | > 16 µg/mL | – | – | – | 8 µg/mL | 4 µg/mL | > 16 µg/mL | > 16 µg/mL
